Results reported in ChEMBL document CHEMBL1125049, “Aporphines as antagonists of dopamine D-1 receptors” (J Med Chem, 1990).
Active and inactive are the calls of the source. No cut-off for these calls is given here.

Legend:
[1] = organism: Rattus norvegicus; format: functional
[2] = organism: Rattus norvegicus; assay: Ability to block adenylate cyclase stimulation caused by 10 uM dopamine in rat retinal tissue in vitro at a concentration of 100 uM; format: functional
[3] = molecular target: D(1A) dopamine receptor (Rattus norvegicus, UniProt P18901)
[4] = organism: Rattus norvegicus; assay: Ability to stimulate adenylate cyclase in rat retinal tissue over basal levels; NS=no significant stimulation; format: functional
Outline: (§1)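 Agonist mode: adenylate cyclase stimulation measured in rat retinal tissue in vitro, with (R)-apomorphine as positive control for D-1 agonist activity; assay run by a previously published adenylate cyclase procedure.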

[5] = molecular target: D(2) dopamine receptor (Rattus norvegicus, UniProt P61169); assay: In vitro binding affinity towards rat Dopamine receptor D2 by [3H]spiperone displacement.
[6] = organism: Rattus norvegicus; format: functional; remark: listed apart in the source
[7] = Activity was determined against Adenylate cyclase
[8] = organism: Rattus norvegicus; assay: Ability to stimulate adenylate cyclase in rat retinal tissue over basal levels; format: functional
Outline: as §1

Sequence of D(1A) dopamine receptor (P18901 whole entry): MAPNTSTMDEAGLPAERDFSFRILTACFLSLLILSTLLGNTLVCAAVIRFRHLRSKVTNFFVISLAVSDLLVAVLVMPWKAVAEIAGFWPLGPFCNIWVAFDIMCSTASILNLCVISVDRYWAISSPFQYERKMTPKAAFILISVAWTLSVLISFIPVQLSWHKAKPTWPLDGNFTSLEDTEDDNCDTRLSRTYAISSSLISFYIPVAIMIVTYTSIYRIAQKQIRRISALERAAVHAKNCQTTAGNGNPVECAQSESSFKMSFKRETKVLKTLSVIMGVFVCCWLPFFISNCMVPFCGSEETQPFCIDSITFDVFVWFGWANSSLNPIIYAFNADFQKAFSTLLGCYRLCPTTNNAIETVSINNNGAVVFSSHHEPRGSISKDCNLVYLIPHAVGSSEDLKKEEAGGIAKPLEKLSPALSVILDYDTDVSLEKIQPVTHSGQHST
Sequence of D(2) dopamine receptor (P61169 whole entry): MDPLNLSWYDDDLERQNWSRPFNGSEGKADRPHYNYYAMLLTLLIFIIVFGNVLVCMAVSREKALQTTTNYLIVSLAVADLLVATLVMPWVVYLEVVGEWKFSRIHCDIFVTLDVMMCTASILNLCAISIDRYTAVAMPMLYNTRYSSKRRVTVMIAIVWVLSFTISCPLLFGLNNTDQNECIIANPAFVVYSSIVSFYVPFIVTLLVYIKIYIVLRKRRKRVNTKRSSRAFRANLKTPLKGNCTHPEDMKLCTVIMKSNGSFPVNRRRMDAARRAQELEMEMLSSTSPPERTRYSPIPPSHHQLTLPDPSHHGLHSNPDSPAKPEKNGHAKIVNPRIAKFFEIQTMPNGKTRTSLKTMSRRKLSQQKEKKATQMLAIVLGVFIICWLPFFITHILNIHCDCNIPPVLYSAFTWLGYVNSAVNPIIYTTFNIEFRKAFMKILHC

IC50 [7]	Compound	Inhibition [1]	Inhibition [2]	IC50 [3]	Stimulation [4]	IC50 [5]	Inhibition [6]	inhibition [4]	Stimulation [8]
	CN1CCc2cccc3c2[C@@H]1Cc1ccc(O)c(O)c1-3 [(S)APOMORPHINE]	42.3%							
	CCCN1CCC[C@@H]2Cc3nc(N)ncc3C[C@H]21 [QUINELORANE]		6.8%	> 10000 nM	inactive	151 nM			
	COc1ccc2c(c1O)-c1c3c(cc4c1[C@H](C2)N(C)CC4)OCO3 [(S)-BULBOCAPNINE]	85.1%		739 nM		14000 nM	24.4%		
	COc1cccc2c1-c1cccc3c1[C@H](C2)N(C)CC3	0%		12100 nM		829 nM	0.7%		
	CN1CCc2cccc3c2[C@H]1Cc1c([N+](=O)[O-])ccc(O)c1-3	33.5%					7.2%		
3 nM	CN1CCc2cc(Cl)c(O)cc2[C@@H](c2ccccc2)C1 [SCH-23390]	89.7%					86%		
	CN1CCc2cccc3c2[C@H]1Cc1c(Cl)ccc(O)c1-3	71.6%		561 nM		500 nM	12.6%		
	COc1cccc2c1-c1cccc3c1[C@@H](C2)N(C)CC3	31.7%		3280 nM		2160 nM	7.7%		
	CN1CCc2cccc3c2[C@H]1Cc1cccc(O)c1-3	87.8%		107 nM	inactive	58 nM	31.2%		
	COc1ccc2c(c1O)-c1cccc3c1[C@@H](C2)N(C)CC3 [APOCIDEINE]	5.7%		13300 nM	inactive	2080 nM			
	CN1CCc2cccc3c2[C@@H]1Cc1cccc(O)c1-3	38%		5060 nM	inactive	2240 nM	0.8%		
	CN1CCc2cccc3c2[C@H]1Cc1c(Br)cc(Br)c(O)c1-3	45.9%		> 1000 nM		> 1000 nM	8.5%		
	CN1CCc2cccc3c2[C@H]1Cc1ccc(Br)c(O)c1-3	87.8%		171 nM		664 nM	24.4%	inactive	
	CN1CCc2cccc3c2[C@H]1Cc1cc(Br)cc(O)c1-3	73.4%		818 nM		2580 nM	5.3%	inactive	
	CN1CCc2cccc3c2[C@@H]1Cc1cc(Br)cc(O)c1-3	3.2%		> 1000 nM		> 1000 nM	16.8%		
	CN1CCc2cccc3c2[C@H]1Cc1ccc(O)c(O)c1-3 [APOMORPHINE]								91.5%
	CN1CCc2cccc3c2[C@@H]1Cc1c(Br)ccc(O)c1-3	79.4%		8610 nM		> 10000 nM	11.9%		
	CN1CCc2cccc3c2[C@H]1Cc1ccc(Cl)c(O)c1-3	82%		637 nM		803 nM	19.7%		
	CN1CCc2cccc3c2[C@@H]1Cc1ccc(Br)c(O)c1-3	54.2%		3340 nM		2930 nM	9.8%		
	CN1CCc2cccc3c2[C@H]1Cc1c(Br)ccc(O)c1-3	83.3%		181 nM	inactive	449 nM	13.1%		
